This passage reports inhibition and IC50 results from ChEMBL document CHEMBL5365542, “Difluoromethyl-1,3,4-oxadiazoles Are Selective, Mechanism-Based, and Essentially Irreversible Inhibitors of Histone Deacetylase 6” (J Med Chem, 2023).

Calls of active or inactive are those of the source. The rule behind the calls is not given here.

Test [1] concerns T1, Histone deacetylase 6 (Danio rerio), F8W4B7 [H573A].
T1 sequence (whole entry): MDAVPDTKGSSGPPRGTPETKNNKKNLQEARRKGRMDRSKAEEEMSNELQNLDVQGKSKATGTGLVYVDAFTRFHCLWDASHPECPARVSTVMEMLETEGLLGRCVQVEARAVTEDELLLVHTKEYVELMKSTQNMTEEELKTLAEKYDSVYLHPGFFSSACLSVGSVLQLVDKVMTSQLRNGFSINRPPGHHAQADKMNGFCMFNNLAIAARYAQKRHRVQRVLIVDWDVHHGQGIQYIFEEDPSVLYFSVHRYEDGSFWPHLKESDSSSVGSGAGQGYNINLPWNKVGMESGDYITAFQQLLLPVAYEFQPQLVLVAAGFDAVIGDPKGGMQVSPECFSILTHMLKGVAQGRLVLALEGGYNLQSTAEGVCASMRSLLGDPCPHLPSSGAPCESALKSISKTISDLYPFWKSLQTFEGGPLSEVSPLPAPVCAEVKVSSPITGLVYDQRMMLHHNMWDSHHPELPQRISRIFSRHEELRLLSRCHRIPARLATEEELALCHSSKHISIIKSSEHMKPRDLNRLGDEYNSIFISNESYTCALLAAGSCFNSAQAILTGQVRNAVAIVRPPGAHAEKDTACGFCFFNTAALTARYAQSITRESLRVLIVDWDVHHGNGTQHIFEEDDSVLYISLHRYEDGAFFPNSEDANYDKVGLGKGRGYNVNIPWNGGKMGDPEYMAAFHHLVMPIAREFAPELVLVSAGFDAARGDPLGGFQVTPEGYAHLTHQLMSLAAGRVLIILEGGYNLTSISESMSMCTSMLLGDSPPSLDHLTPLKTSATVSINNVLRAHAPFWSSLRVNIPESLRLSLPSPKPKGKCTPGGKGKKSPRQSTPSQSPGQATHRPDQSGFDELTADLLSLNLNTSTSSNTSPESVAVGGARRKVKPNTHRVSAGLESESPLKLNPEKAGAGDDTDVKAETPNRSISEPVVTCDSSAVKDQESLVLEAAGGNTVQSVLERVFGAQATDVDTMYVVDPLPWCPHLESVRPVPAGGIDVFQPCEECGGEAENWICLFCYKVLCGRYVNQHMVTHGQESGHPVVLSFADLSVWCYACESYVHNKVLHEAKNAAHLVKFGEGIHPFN
The experiment in a line: Irreversible inhibition of Danio rerio HDAC6 H573A mutant catalytic domain 2 assessed as enzyme catalysed ring opening by measuring reduction in 2-(benzylamino)-N'-(2,2,2-trifluoroacetyl)pyrimidine-5-carbohydrazide formation at 100 uM incubated overnight by LC-MS analysis. Put shortly:
(§1)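 Zebrafish HDAC6 CD2 mutants were made by site-directed mutagenesis and expressed in BL21(DE3). Enzyme at 50 μM was incubated overnight with 100 μM inhibitor in 50 mM HEPES pH 7.5, 100 mM KCl, 1 mM TCEP, 5% glycerol; an enzyme-free control was included. Protein was methanol-precipitated and filtered, and products were analysed by C18 UPLC-MS with a 2-min gradient.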

Test [2] shares this test system. The test can be described thus: Irreversible inhibition of Danio rerio HDAC6 H573A mutant catalytic domain 2 assessed as enzyme catalysed ring opening by measuring reduction in 2-(Benzylamino)pyrimidine-5-carbohydrazide formation at 100 uM incubated overnight by LC-MS analysis. Put shortly: as §1
Test [3] concerns the target T2, Protein deacetylase HDAC6 (Homo sapiens, UniProt Q9UBN7).
T2 sequence (Q9UBN7 whole entry): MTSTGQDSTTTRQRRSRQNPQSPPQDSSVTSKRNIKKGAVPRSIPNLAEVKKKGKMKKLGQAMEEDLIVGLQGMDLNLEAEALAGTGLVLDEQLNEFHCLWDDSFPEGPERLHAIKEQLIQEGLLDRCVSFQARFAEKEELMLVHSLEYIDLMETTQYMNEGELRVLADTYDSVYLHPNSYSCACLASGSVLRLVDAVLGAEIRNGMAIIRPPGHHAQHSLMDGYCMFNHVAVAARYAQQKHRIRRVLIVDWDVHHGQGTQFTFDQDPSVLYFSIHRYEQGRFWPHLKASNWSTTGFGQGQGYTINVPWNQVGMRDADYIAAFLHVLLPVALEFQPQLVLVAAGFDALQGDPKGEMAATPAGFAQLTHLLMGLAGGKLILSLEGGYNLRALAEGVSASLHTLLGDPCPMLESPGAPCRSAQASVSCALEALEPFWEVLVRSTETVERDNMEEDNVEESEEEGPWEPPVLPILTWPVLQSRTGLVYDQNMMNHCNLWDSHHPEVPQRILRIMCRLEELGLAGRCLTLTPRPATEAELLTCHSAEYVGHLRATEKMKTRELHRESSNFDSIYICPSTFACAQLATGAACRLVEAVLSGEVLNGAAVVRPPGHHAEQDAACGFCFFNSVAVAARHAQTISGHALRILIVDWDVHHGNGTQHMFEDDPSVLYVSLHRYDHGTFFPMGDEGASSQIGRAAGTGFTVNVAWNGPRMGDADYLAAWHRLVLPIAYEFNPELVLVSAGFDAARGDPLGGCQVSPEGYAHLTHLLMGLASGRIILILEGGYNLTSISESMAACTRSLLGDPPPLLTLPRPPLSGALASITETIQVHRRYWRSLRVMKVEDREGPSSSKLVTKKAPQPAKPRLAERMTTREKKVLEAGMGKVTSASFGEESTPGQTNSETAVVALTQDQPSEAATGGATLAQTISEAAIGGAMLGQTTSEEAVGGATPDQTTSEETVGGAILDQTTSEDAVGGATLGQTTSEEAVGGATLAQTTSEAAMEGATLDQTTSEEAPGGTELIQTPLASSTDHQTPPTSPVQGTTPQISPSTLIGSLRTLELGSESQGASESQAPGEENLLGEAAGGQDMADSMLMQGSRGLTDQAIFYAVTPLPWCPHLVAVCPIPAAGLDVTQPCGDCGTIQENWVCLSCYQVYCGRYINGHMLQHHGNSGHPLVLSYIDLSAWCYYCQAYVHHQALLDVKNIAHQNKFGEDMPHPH
The experiment in a line: Inhibition of N-terminal GST tagged human recombinant HDAC6 (1 to 1215 residues) expressed in Sf9 insect cells using Z-Lys(Ac)-AMC as fluorogenic substrate preincubated for 2 hrs followed by substrate addition and measured after 90 mins by microplate reader analysis.

For test [4], the target named is Histone deacetylase 3/Nuclear receptor corepressor 2 (HDAC3/NCoR2) (Homo sapiens) (UniProt O15379+Q9Y618). The experiment in a line: Inhibition of C-terminal His-tagged human HDAC3 (1 to 428 residues)/N-terminal GST tagged human NcoR2 (395 to 489 residues) expressed in Sf9 insect cells using Z-Lys(Ac)-AMC as fluorogenic substrate at 10 uM preincubated for 60 mins followed by substrate addition and measured after 90 mins by microplate reader analysis relative to control. As to conditions: time 150.0 min. The essentials:
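Human recombinant enzyme was preincubated with 3-fold inhibitor dilutions for 60 min at 25 °C in Tris-HCl pH 8.0 buffer with BSA. ZMAL (75 μM solution) was then added, and the mix was incubated 90 min at 37 °C (max 1% DMSO). Trypsin was added for 30 min at 37 °C, and fluorescence was read at ex 355/em 460. Tested at least twice in duplicate.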

For `FC(F)c1nnc(-c2cnc(NCc3ccccc3)nc2)o1`, the inhibition entry in test [1] and in test [2] was “Active” each time. Further, the IC50 (in general, the point on the concentration scale where inhibition reaches its midpoint) in test [3] came out at 129 nM. Also, the inhibition (as a rule, the relative decrease from the control value, in per cent) in test [4] was under 15%.

In the case of `FC(F)(F)c1nnc(-c2cnc(NCc3ccccc3)nc2)o1`, the inhibition result in test [1] and in test [2] was “Active” each time. Moreover, the IC50 in test [3] amounted to 601 nM. In test [4], the inhibition was under 15%.
